molecular target: T1, murine ovastacin (Mus musculus, UniProt Q6HA09); assay: fluorogenic enzyme activity assay, inhibition of murine ovastacin; assay type: biochemical
T1 sequence (Q6HA09 86-435 limits assumed): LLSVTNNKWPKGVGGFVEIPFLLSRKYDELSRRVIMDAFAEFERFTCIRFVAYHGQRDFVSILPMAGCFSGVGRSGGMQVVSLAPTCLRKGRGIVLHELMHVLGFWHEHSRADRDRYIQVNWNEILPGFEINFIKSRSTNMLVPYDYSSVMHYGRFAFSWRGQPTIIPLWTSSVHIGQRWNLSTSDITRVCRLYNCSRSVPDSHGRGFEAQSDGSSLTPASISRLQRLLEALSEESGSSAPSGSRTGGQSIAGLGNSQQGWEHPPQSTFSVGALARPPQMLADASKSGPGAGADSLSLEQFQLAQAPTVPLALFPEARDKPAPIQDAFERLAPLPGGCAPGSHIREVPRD
Outline: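 Recombinant mouse ovastacin was activated with human plasmin (30 min, 10:1 molar ratio). Active enzyme was 1 nM, set by titration with murine fetuin-B. Buffer: 150 mM NaCl, 50 mM Tris·HCl pH 7.4, 0.01% Brij-35, at 37 °C; inhibitors were in DMSO. Reactions started with 25 μM Edans/Dabcyl peptide substrate (final DMSO 1.4%). Initial rates were read ≥1000 s, then proteinase K gave full-turnover calibration. Apparent Ki came from the Morrison equation; two independent experiments, in triplicate.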

Row | Ki [µM] | SMILES
1 | 0.75 ± 0.04 | O=C(CCN(Cc1ccc(Cl)cc1F)Cc1ccc(Cl)c(O)c1F)NO [Compound 12]
2 | 0.68 ± 0.02 | O=C(CCN(Cc1ccc2c(c1)OCO2)Cc1ccc(Cl)c(O)c1F)NO [Compound 13]
3 | 1.96 ± 0.08 | O=C(CCN(Cc1ccc2c(c1)OCO2)Cc1ccc(Cl)cc1F)NO [Compound 14]
4 | 8.12 ± 0.34 | O=C(CCN(Cc1cccnc1)Cc1ccc2c(c1)OCO2)NO [Compound 15]
5 | 7.58 ± 0.36 | O=C(CCN(Cc1ccncc1)Cc1ccc2c(c1)OCO2)NO [Compound 17]
6 | 8.18 ± 0.29 | O=C(CCN(Cc1ccncc1)Cc1ccc(Cl)c(O)c1F)NO [Compound 18]

From PMC7496240 (Chemmedchem, 2020)
